Assay results published in ChEMBL document CHEMBL5104204, “Synthesis and in vitro anticancer evaluation of novel flavonoid-based amide derivatives as regulators of the PI3K/AKT signal pathway for TNBC treatment” (RSC Med Chem, 2022).

Tests used:
Type in all cases: functional, cell-based
[1] = test system: MDA-MB-231; experiment: Antitumor activity against human MDA-MB-231 cells assessed as inhibit cell proliferation incubated for 72 hrs by CCK-8 assay; conditions: MDA-MB-231, 72 h
Summary of the method: (§1)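 CCK8 viability readout. Culture media: HCC1937, A549, HeLa and GTL-16 in RPMI 1640; MDA-MB-231, MCF-7 and HepG2 in high-glucose DMEM; all with 10% FBS and penicillin/streptomycin, 37 °C, 5% CO2. 4×10^3–6×10^3 cells/well, 24 h, then compounds in serum-free medium, 72 h at 37 °C. 10% CCK8, 2 h, OD 450/630 nm. Five wells per group; IC50 from inhibition rate; three independent experiments, mean ± SD.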

[2] = test system: MCF7; experiment: Antitumor activity against human MCF7 cells assessed as inhibit cell proliferation incubated for 72 hrs by CCK-8 assay; conditions: MCF7, 72 h; summary of the method: as §1
[3] = test system: HCC1937; experiment: Antitumor activity against human HCC1937 cells assessed as inhibit cell proliferation incubated for 72 hrs by CCK-8 assay; conditions: HCC1937, 72 h; summary of the method: as §1
[4] = test system: A549; experiment: Antitumor activity against human A549 cells assessed as inhibit cell proliferation incubated for 72 hrs by CCK-8 assay; conditions: A549, 72 h; summary of the method: as §1
[5] = test system: HepG2; experiment: Antitumor activity against human HepG2 cells assessed as inhibit cell proliferation incubated for 72 hrs by CCK-8 assay; conditions: HepG2, 72 h; summary of the method: as §1
[6] = test system: GTL 16 cell line; experiment: Antitumor activity against human GTL 16 cell line assessed as inhibit cell proliferation incubated for 72 hrs by CCK-8 assay; conditions: GTL 16, 72 h; summary of the method: as §1
[7] = test system: HeLa; experiment: Antitumor activity against human HeLa cells assessed as inhibit cell proliferation incubated for 72 hrs by CCK-8 assay; summary of the method: as §1

COc1ccc(C(=O)Nc2cccc(-c3oc4cc(-c5ccc(F)cc5)ccc4c(=O)c3O)c2)c(F)c1
IC50 [1]: 17.6 µM
IC50 [2]: 20 µM
IC50 [3]: 24.4 µM
IC50 [4]: 40 µM
IC50 [5]: 45.3 µM
IC50 [6]: 15.3 µM
IC50 [7]: 16.1 µM

Cc1cc(C(=O)Nc2cccc(-c3oc4cc(-c5ccc(F)cc5)ccc4c(=O)c3O)c2)ccc1F
IC50 [1]: 7.44 µM
IC50 [2]: 7.71 µM
IC50 [3]: 5.42 µM
IC50 [4]: 11.5 µM
IC50 [5]: 9.54 µM
IC50 [6]: 12.1 µM
IC50 [7]: 18.9 µM

O=C(Nc1cccc(-c2oc3cc(-c4ccc(F)cc4)ccc3c(=O)c2O)c1)c1ccc(-c2ccccc2)cc1
IC50 [1]: 63.2 µM
IC50 [2]: 38.5 µM
IC50 [3]: 44.1 µM
IC50 [4]: > 100 µM
IC50 [5]: 88.5 µM
IC50 [7]: > 100 µM

O=C(Nc1cccc(-c2oc3cc(-c4ccc(F)cc4)ccc3c(=O)c2O)c1)c1ccc(Br)cc1
IC50 [1]: 24.9 µM
IC50 [2]: 24 µM
IC50 [3]: 8.63 µM
IC50 [4]: 13.5 µM
IC50 [5]: 13.9 µM
IC50 [6]: 25.4 µM
IC50 [7]: 9.74 µM

O=C(Nc1cccc(-c2oc3cc(-c4ccc(F)cc4)ccc3c(=O)c2O)c1)c1ccc(Cl)cc1
IC50 [1]: 12.8 µM
IC50 [2]: 4.73 µM
IC50 [3]: 4.03 µM
IC50 [4]: 10.8 µM
IC50 [5]: 11 µM
IC50 [6]: 9.14 µM
IC50 [7]: 3.67 µM

O=C(Nc1cccc(-c2oc3cc(-c4ccc(F)cc4)ccc3c(=O)c2O)c1)c1ccc(Br)cc1F
IC50 [4]: 46.1 µM
IC50 [5]: > 100 µM

O=C(Nc1cccc(-c2oc3cc(-c4ccc(F)cc4)ccc3c(=O)c2O)c1)c1ccc([N+](=O)[O-])cc1
IC50 [1]: 14.7 µM
IC50 [2]: 3.97 µM
IC50 [3]: 5.64 µM
IC50 [4]: 2.44 µM
IC50 [5]: 1.86 µM
IC50 [6]: 18.2 µM
IC50 [7]: 12.3 µM

O=C(Nc1cccc(-c2oc3cc(-c4ccc(F)cc4)ccc3c(=O)c2O)c1)c1cnc(Cl)nc1Cl
IC50 [4]: > 100 µM
IC50 [5]: > 100 µM

O=C(Nc1cccc(-c2oc3cc(-c4ccc(F)cc4)ccc3c(=O)c2O)c1)c1ccc(C(F)(F)F)cc1
IC50 [1]: 29.4 µM
IC50 [2]: 32.6 µM
IC50 [3]: 7.35 µM
IC50 [4]: 19.4 µM
IC50 [5]: 42.7 µM
IC50 [6]: 33 µM
IC50 [7]: 17.4 µM

CCc1ccc(C(=O)Nc2cccc(-c3oc4cc(-c5ccc(F)cc5)ccc4c(=O)c3O)c2)cc1
IC50 [1]: 9.07 µM
IC50 [2]: 22.8 µM
IC50 [3]: 13.2 µM
IC50 [4]: 18.5 µM
IC50 [5]: 20.6 µM
IC50 [6]: 24.6 µM
IC50 [7]: 21 µM

COc1ccccc1C(=O)Nc1cccc(-c2oc3cc(-c4ccc(F)cc4)ccc3c(=O)c2O)c1
IC50 [1]: 5.11 µM
IC50 [2]: 2.1 µM
IC50 [3]: 9.05 µM
IC50 [4]: 11.7 µM
IC50 [5]: 14.5 µM
IC50 [6]: 6.37 µM
IC50 [7]: 14.1 µM

O=C(Nc1cccc(-c2oc3cc(-c4ccc(F)cc4)ccc3c(=O)c2O)c1)c1ccc(F)cc1F
IC50 [1]: 11.2 µM
IC50 [2]: 13.5 µM
IC50 [3]: 6.98 µM
IC50 [4]: 20.5 µM
IC50 [5]: 26.4 µM
IC50 [6]: 9.64 µM
IC50 [7]: 10.7 µM

COc1cc(OC)cc(C(=O)Nc2cccc(-c3oc4cc(-c5ccc(F)cc5)ccc4c(=O)c3O)c2)c1
IC50 [1]: 4.04 µM
IC50 [2]: 3.47 µM
IC50 [3]: 6.25 µM
IC50 [4]: 2.39 µM
IC50 [5]: 23.5 µM
IC50 [6]: 19.6 µM
IC50 [7]: 2.7 µM

N#Cc1ccc(C(=O)Nc2cccc(-c3oc4cc(-c5ccc(F)cc5)ccc4c(=O)c3O)c2)cc1
IC50 [1]: 11.6 µM
IC50 [2]: 2.66 µM
IC50 [3]: 2.99 µM
IC50 [4]: 2.36 µM
IC50 [5]: 7.11 µM
IC50 [6]: 31.8 µM
IC50 [7]: 23.3 µM

Cc1ccccc1C(=O)Nc1cccc(-c2oc3cc(-c4ccc(F)cc4)ccc3c(=O)c2O)c1
IC50 [1]: 4.91 µM
IC50 [2]: 2.28 µM
IC50 [3]: 9.9 µM
IC50 [4]: 17.6 µM
IC50 [5]: 19.4 µM
IC50 [6]: 24.8 µM
IC50 [7]: 11.9 µM

O=C(Nc1cccc(-c2oc3cc(-c4ccc(F)cc4)ccc3c(=O)c2O)c1)c1ccc(F)cc1
IC50 [1]: 16 µM
IC50 [2]: 8.59 µM
IC50 [3]: 14.2 µM
IC50 [4]: 6.93 µM
IC50 [5]: 9.28 µM
IC50 [6]: 14.6 µM
IC50 [7]: 5.35 µM

COc1cccc(C(=O)Nc2cccc(-c3oc4cc(-c5ccc(F)cc5)ccc4c(=O)c3O)c2)c1
IC50 [1]: 9.16 µM
IC50 [2]: 15.3 µM
IC50 [3]: 18.9 µM
IC50 [4]: 10.8 µM
IC50 [5]: 9.95 µM
IC50 [6]: 12.5 µM
IC50 [7]: 5.65 µM

COc1ccc(C(=O)Nc2cccc(-c3oc4cc(-c5ccc(F)cc5)ccc4c(=O)c3O)c2)cc1
IC50 [1]: 16.5 µM
IC50 [2]: 6.25 µM
IC50 [3]: 5.49 µM
IC50 [4]: 8.7 µM
IC50 [5]: 8.42 µM
IC50 [6]: 21.1 µM
IC50 [7]: 4.82 µM

O=c1[nH]cc(F)c(=O)[nH]1 [FLUOROURACIL]
IC50 [1]: 7.75 µM
IC50 [2]: 4.42 µM
IC50 [3]: 25.9 µM
IC50 [4]: 2.65 µM
IC50 [5]: 2.88 µM
IC50 [6]: 0.84 µM
IC50 [7]: 1.94 µM

Cc1cccc(C(=O)Nc2cccc(-c3oc4cc(-c5ccc(F)cc5)ccc4c(=O)c3O)c2)c1
IC50 [1]: 2.84 µM
IC50 [2]: 7.85 µM
IC50 [3]: 8.03 µM
IC50 [4]: 16.4 µM
IC50 [5]: 13.5 µM
IC50 [6]: 10.9 µM
IC50 [7]: 6.65 µM

CCCc1ccc(C(=O)Nc2cccc(-c3oc4cc(-c5ccc(F)cc5)ccc4c(=O)c3O)c2)cc1
IC50 [1]: 32.2 µM
IC50 [2]: 36.8 µM
IC50 [3]: 15.3 µM
IC50 [4]: 47.6 µM
IC50 [5]: 51.5 µM
IC50 [6]: 20.4 µM
IC50 [7]: 8.79 µM

O=C(Nc1cccc(-c2oc3cc(-c4ccc(F)cc4)ccc3c(=O)c2O)c1)c1cc(F)cc(F)c1
IC50 [1]: 2.44 µM
IC50 [2]: 2.49 µM
IC50 [3]: 2.07 µM
IC50 [4]: 7.62 µM
IC50 [5]: 4.96 µM
IC50 [6]: 7.41 µM
IC50 [7]: 3.38 µM

Cc1cc(C)cc(C(=O)Nc2cccc(-c3oc4cc(-c5ccc(F)cc5)ccc4c(=O)c3O)c2)c1
IC50 [1]: 11.9 µM
IC50 [2]: 20.4 µM
IC50 [3]: 4.86 µM
IC50 [4]: 3.74 µM
IC50 [5]: 13.4 µM
IC50 [6]: 13.5 µM
IC50 [7]: 5.54 µM

O=C(Nc1cccc(-c2oc3cc(-c4ccc(F)cc4)ccc3c(=O)c2O)c1)c1ccccc1F
IC50 [1]: 7.24 µM
IC50 [2]: 7.57 µM
IC50 [3]: 10.8 µM
IC50 [4]: 4.41 µM
IC50 [5]: 10.1 µM
IC50 [6]: 17.4 µM
IC50 [7]: 5.63 µM

O=C(Nc1cccc(-c2oc3cc(-c4ccc(F)cc4)ccc3c(=O)c2O)c1)c1cccc(F)c1
IC50 [1]: 2.51 µM
IC50 [2]: 5.77 µM
IC50 [3]: 6.59 µM
IC50 [4]: 15.4 µM
IC50 [5]: 15.5 µM
IC50 [6]: 15.8 µM
IC50 [7]: 8.78 µM

Cc1ccc(C(=O)Nc2cccc(-c3oc4cc(-c5ccc(F)cc5)ccc4c(=O)c3O)c2)cc1
IC50 [1]: 4.35 µM
IC50 [2]: 2.4 µM
IC50 [3]: 7.11 µM
IC50 [4]: 6.91 µM
IC50 [5]: 2.32 µM
IC50 [6]: 12.9 µM
IC50 [7]: 6.19 µM
